From ChEMBL document CHEMBL1933048, “Inhibition of the pore-forming protein perforin by a series of aryl-substituted isobenzofuran-1(3H)-ones” (Bioorg Med Chem, 2012) come the findings set out here.

The term inhibition denotes the relative decrease from the control value, in per cent.

SMILES strings stand for the structures. The source made the active and inactive calls. The calls are words filed in the database; no cut-off is given here.

Chain of Pneumolysin (Streptococcus pneumoniae serotype 4 (strain ATCC BAA-334 / TIGR4)) (P0C2J9 whole entry): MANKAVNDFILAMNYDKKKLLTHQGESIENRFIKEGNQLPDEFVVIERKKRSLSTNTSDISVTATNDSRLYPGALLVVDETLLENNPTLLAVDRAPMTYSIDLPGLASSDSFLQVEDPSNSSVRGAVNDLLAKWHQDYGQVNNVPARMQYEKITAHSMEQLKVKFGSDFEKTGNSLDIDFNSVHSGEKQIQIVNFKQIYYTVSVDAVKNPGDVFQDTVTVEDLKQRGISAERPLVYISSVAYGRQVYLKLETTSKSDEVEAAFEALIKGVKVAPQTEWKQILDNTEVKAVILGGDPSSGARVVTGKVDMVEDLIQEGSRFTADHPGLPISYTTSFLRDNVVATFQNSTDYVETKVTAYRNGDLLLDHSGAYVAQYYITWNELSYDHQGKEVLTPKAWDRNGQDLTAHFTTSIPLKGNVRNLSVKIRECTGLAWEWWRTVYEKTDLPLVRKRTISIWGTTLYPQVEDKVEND

The target of the first data set is T1, Perforin-1 (Homo sapiens) (UniProt P14222).
T1 sequence (whole entry): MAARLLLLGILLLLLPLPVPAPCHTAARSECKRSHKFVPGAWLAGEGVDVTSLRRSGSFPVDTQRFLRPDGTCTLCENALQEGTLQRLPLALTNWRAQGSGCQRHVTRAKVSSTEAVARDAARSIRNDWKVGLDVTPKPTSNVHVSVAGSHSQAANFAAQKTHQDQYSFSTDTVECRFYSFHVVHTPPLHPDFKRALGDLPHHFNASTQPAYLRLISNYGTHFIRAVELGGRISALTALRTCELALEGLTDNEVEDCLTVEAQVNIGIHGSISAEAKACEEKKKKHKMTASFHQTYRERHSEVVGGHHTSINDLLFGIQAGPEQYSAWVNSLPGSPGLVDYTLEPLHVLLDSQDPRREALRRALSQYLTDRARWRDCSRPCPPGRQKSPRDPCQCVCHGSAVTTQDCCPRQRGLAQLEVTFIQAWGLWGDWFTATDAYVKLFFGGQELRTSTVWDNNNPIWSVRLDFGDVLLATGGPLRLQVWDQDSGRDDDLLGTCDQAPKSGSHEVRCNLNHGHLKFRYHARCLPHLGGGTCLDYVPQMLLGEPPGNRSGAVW
The data set can be described thus: Inhibition of perforin released from human KHYG-1 NK cells assessed as inhibition of perforin-mediated lysis of human K562 cells at 20 uM by [51Cr] release assay in absence of serum. The data set is classed as cell-based.
Settings: not given
The procedure, abridged: (§1)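 KHYG-1 cells (4 × 10⁵/mL, RPMI + 0.1% BSA) received either BSA medium or 10% mouse serum final, then compound at 20 µM for 20 min at rt. K562 cells labelled with 75 µCi ⁵¹Cr (90 min, 37 °C) and washed were added at E:T 2:1 for 4 h at 37 °C. ⁵¹Cr release was gamma-counted. Specific lysis used spontaneous/maximum release, and inhibition was taken vs untreated control. Triplicate wells; ≥3 determinations.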
Regarding `O=C1NC(=S)N/C1=C/c1cc2cc(-c3ccc4c(c3)COC4=O)ccc2[nH]1`, the inhibition worked out at 91%.
Take `Cc1cc2c(c(=S)[nH]1)C(=O)OC2=Cc1csc2ccccc12`: the inhibition amounted to 41%.
As to `O=C1NC(=O)/C(=C\c2ccc(-c3ccc4c(c3)COC4=O)s2)N1`, the inhibition came out at 54%.
In the case of `O=C1NC(=S)N/C1=C/c1cc2cc(-c3ccc4c(c3)COC4=O)ccc2o1`, the inhibition is 61%.
Same read-out and setting: in the case of `O=C1NC(=S)NC(=O)C1=Cc1ccc(-c2ccc3c(c2)COC3=O)s1` it was 91%.
`O=C1NC(=S)N/C1=C/c1cc2ccc(-c3ccc4c(c3)COC4=O)cc2s1`: the inhibition stood at 46%.
Same read-out and setting: in the case of `O=C1NC(=S)N/C1=C/c1cnc(-c2ccc3c(c2)COC3=O)s1` it was 45%; in that of `O=C1NC(=S)N/C1=C/c1cc2ccc(-c3ccc4c(c3)COC4=O)cc2[nH]1`, 100%.
Still for that read-out and setting: to `O=C1NC(=S)N/C1=C/c1cc(-c2ccc3c(c2)COC3=O)ns1` belongs 45%.
The same measure, in the same setting: in the case of `O=C1NC(=O)/C(=C\c2ccc(-c3ccc4c(c3)COC4=O)s2)S1` it was 36%; in that of `O=C1NC(=S)N/C1=C/c1cc(-c2ccc3c(c2)COC3=O)cs1`, 49%.
Consider `O=C1NC(=O)C(=Cc2ccc(-c3ccc4c(c3)COC4=O)s2)C(=O)N1`, for which the inhibition came to 52%.
As for `O=C1NC(=S)N/C1=C/c1ccc(-c2ccc3c(c2)COC3=O)s1`, the inhibition came out at 53%.
For `O=C1NC(=S)N/C1=C/c1ccc(-c2ccc3c(c2)COC3=O)cn1`, the inhibition was determined as 37%.
Consider `O=C1NC(=S)N/C1=C/c1ccc(-c2ccc3c(c2)COC3=O)o1`, for which the inhibition came to 74%.
On the same count and under the same terms, to `O=C1NC(=S)N/C1=C/c1ccc2ccc(-c3ccc4c(c3)COC4=O)cc2n1` belongs 52%; to `O=C1NC(=S)N/C1=C/c1ccc(-c2ccc3c(c2)COC3=O)cc1`, 28%.
`O=C1NC(=S)N/C1=C/c1csc(-c2ccc3c(c2)COC3=O)n1`: the inhibition came out at 11%.
`O=C1NC(=S)N/C1=C/c1cc2cc(-c3ccc4c(c3)COC4=O)ccc2s1`: the inhibition is 51%.
The same measure, in the same setting: to `O=C1NC(=S)N/C1=C/c1ccc2cc(-c3ccc4c(c3)COC4=O)ccc2n1` belongs 60%; to `O=C1NC(=S)N/C1=C/c1nc(-c2ccc3c(c2)COC3=O)cs1`, 30%.
Still for that read-out and setting: in the case of `O=C1NC(=S)N/C1=C/c1cc(-c2ccc3c(c2)COC3=O)no1` it was 41%.

Test system in another data set: not listed separately
The data set is described as follows: Cytotoxicity against human KHYG-1 NK cells assessed as cell viability at 20 uM after 18 to 24 hrs by trypan blue assay. The data set is classed as cell-based. The note with it: read-out: Activity. The procedure, abridged: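 KHYG-1 NK cells were suspended at 4 × 10⁵ cells/mL in RPMI + 0.1% BSA and treated with compound at rt for 20 min. Instead of target cells, RPMI + 0.1% BSA was added, followed by 4 h at 37 °C. Cells were washed ×3 and kept in complete medium for 18–24 h at 37 °C. Trypan blue viable/total counts gave % viability vs a DMSO control. Values are the mean of ≥3 determinations.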
For the molecule `O=C1NC(=S)N/C1=C/c1cc2cc(-c3ccc4c(c3)COC4=O)ccc2[nH]1`, the viability at 20 µM is 23.2%.
Still for that read-out and setting: in the case of `Cc1cc2c(c(=S)[nH]1)C(=O)OC2=Cc1csc2ccccc12` it was 77%; in that of `O=C1NC(=O)/C(=C\c2ccc(-c3ccc4c(c3)COC4=O)s2)N1`, 91.5%; in that of `O=C1NC(=S)N/C1=C/c1cc2cc(-c3ccc4c(c3)COC4=O)ccc2o1`, 29.9%.
Regarding `O=C1NC(=S)NC(=O)C1=Cc1ccc(-c2ccc3c(c2)COC3=O)s1`, the viability at 20 µM is 38%.
Take `O=C1NC(=S)N/C1=C/c1cc2ccc(-c3ccc4c(c3)COC4=O)cc2s1`: the viability at 20 µM is 19.7%.
On the same count and under the same terms, in the case of `O=C1NC(=S)N/C1=C/c1cnc(-c2ccc3c(c2)COC3=O)s1` it was 68%.
`O=C1NC(=S)N/C1=C/c1cc2ccc(-c3ccc4c(c3)COC4=O)cc2[nH]1`: the viability at 20 µM was 10%.
As to `O=C1NC(=S)N/C1=C/c1cc(-c2ccc3c(c2)COC3=O)ns1`, the viability at 20 µM was 57%.
`O=C1NC(=O)/C(=C\c2ccc(-c3ccc4c(c3)COC4=O)s2)S1`: the viability at 20 µM was determined as 19%.
With `O=C1NC(=S)N/C1=C/c1cc(-c2ccc3c(c2)COC3=O)cs1`, the viability at 20 µM is 55%.
The same measure, in the same setting: in the case of `O=C1NC(=O)C(=Cc2ccc(-c3ccc4c(c3)COC4=O)s2)C(=O)N1` it was 77.6%.
In the case of `O=C1NC(=S)N/C1=C/c1ccc(-c2ccc3c(c2)COC3=O)s1`, the viability at 20 µM was found to be 88%.
The same measure, in the same setting: to `O=C1NC(=S)N/C1=C/c1ccc(-c2ccc3c(c2)COC3=O)cn1` belongs 92%.
The same measure, in the same setting: to `O=C1NC(=S)N/C1=C/c1ccc(-c2ccc3c(c2)COC3=O)o1` belongs 66%; to `O=C1NC(=S)N/C1=C/c1ccc2ccc(-c3ccc4c(c3)COC4=O)cc2n1`, 59%; to `O=C1NC(=S)N/C1=C/c1ccc(-c2ccc3c(c2)COC3=O)cc1`, 59%.
Same read-out and setting: in the case of `O=C1NC(=S)N/C1=C/c1csc(-c2ccc3c(c2)COC3=O)n1` it was 25%; in that of `O=C1NC(=S)N/C1=C/c1cc2cc(-c3ccc4c(c3)COC4=O)ccc2s1`, 27%; in that of `O=C1NC(=S)N/C1=C/c1ccc2cc(-c3ccc4c(c3)COC4=O)ccc2n1`, 48.5%.
Take `O=C1NC(=S)N/C1=C/c1nc(-c2ccc3c(c2)COC3=O)cs1`: the viability at 20 µM turned out to be 91%.
With `O=C1NC(=S)N/C1=C/c1cc(-c2ccc3c(c2)COC3=O)no1`, the viability at 20 µM was determined as 63%.

Another data set concerns the target Pneumolysin (Streptococcus pneumoniae serotype 4 (strain ATCC BAA-334 / TIGR4)) (UniProt P0C2J9). The data set is described as follows: Inhibition of Streptococcus pneumoniae pneumolysin-mediated lysis of Jurkat cells assessed as [51Cr] release at 20 uM […] for 30 mins followed by incubation with [51Cr]-labeled Jurkat cells by gamma counting. Format: cell-based.
Settings: not given
The procedure, abridged:
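Single 20 µM concentration, preincubated 30 min with pneumolysin in place of perforin, with DMSO as negative control. Jurkat cells were labelled 1 h with 100 µCi ⁵¹Cr, washed three times, and resuspended at 1 × 10⁵ cells/mL in RPMI with 0.1% BSA. Labelled cells were then added for 4 h at 37 °C, and supernatant radioactivity was gamma-counted.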
Turning to `O=C1NC(=S)N/C1=C/c1ccc(-c2ccc3c(c2)COC3=O)o1`, the inhibition entry is “inactive”.

A further data set concerns the target T1, Perforin-1 (Homo sapiens). The data set is described as follows: Inhibition of recombinant perforin-mediated lysis of Jurkat cells assessed as [51Cr] release at 20 uM preincubated with perforin for 30 mins followed by incubation with [51Cr]-labeled Jurkat cells by gamma counting. The data set is classed as cell-based.
Settings: not given
The procedure, abridged:
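Compound at 20 µM was preincubated with recombinant perforin for 30 min, with DMSO as negative control. Jurkat cells were labelled with 100 µCi ⁵¹Cr for 1 h, washed ×3 and used at 1 × 10⁵/mL in RPMI + 0.1% BSA. They were added and incubated for 4 h at 37 °C. Supernatant radioactivity was measured by gamma counting. Triplicate points.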
Turning to `O=C1NC(=S)N/C1=C/c1ccc(-c2ccc3c(c2)COC3=O)o1`, the inhibition entry is “Active”.

The next data set has as its target T1, Perforin-1 (Homo sapiens). The data set is described as follows: Inhibition of perforin released from human KHYG-1 NK cells assessed as inhibition of perforin-mediated lysis of human K562 cells at 20 uM by [51Cr] release assay in presence of 10% mouse serum. The data set is classed as cell-based.
Settings: not given
The procedure, abridged:
as §1
For the molecule `O=C1NC(=S)N/C1=C/c1cc2cc(-c3ccc4c(c3)COC4=O)ccc2[nH]1`, the inhibition amounted to 83%.
For the molecule `Cc1cc2c(c(=S)[nH]1)C(=O)OC2=Cc1csc2ccccc12`, the inhibition turned out to be 10.3%.
On the same count and under the same terms, in the case of `O=C1NC(=O)/C(=C\c2ccc(-c3ccc4c(c3)COC4=O)s2)N1` it was 64%; in that of `O=C1NC(=S)N/C1=C/c1cc2cc(-c3ccc4c(c3)COC4=O)ccc2o1`, 35%; in that of `O=C1NC(=S)NC(=O)C1=Cc1ccc(-c2ccc3c(c2)COC3=O)s1`, 73%.
Still for that read-out and setting: to `O=C1NC(=S)N/C1=C/c1cc2ccc(-c3ccc4c(c3)COC4=O)cc2s1` belongs 25%.
As for `O=C1NC(=S)N/C1=C/c1cnc(-c2ccc3c(c2)COC3=O)s1`, the inhibition was 27%.
As to `O=C1NC(=S)N/C1=C/c1cc2ccc(-c3ccc4c(c3)COC4=O)cc2[nH]1`, the inhibition amounted to 100%.
On the same count and under the same terms, in the case of `O=C1NC(=S)N/C1=C/c1cc(-c2ccc3c(c2)COC3=O)ns1` it was 26%; in that of `O=C1NC(=O)/C(=C\c2ccc(-c3ccc4c(c3)COC4=O)s2)S1`, 12%.
On the same count and under the same terms, to `O=C1NC(=S)N/C1=C/c1cc(-c2ccc3c(c2)COC3=O)cs1` belongs 42%; to `O=C1NC(=O)C(=Cc2ccc(-c3ccc4c(c3)COC4=O)s2)C(=O)N1`, 10%.
Same read-out and setting: to `O=C1NC(=S)N/C1=C/c1ccc(-c2ccc3c(c2)COC3=O)s1` belongs 38.9%; to `O=C1NC(=S)N/C1=C/c1ccc(-c2ccc3c(c2)COC3=O)cn1`, 20%; to `O=C1NC(=S)N/C1=C/c1ccc(-c2ccc3c(c2)COC3=O)o1`, 23%.
In the case of `O=C1NC(=S)N/C1=C/c1ccc2ccc(-c3ccc4c(c3)COC4=O)cc2n1`, the inhibition came to 38%.
Regarding `O=C1NC(=S)N/C1=C/c1ccc(-c2ccc3c(c2)COC3=O)cc1`, the inhibition was determined as 30%.
Same read-out and setting: to `O=C1NC(=S)N/C1=C/c1csc(-c2ccc3c(c2)COC3=O)n1` belongs 2%; to `O=C1NC(=S)N/C1=C/c1cc2cc(-c3ccc4c(c3)COC4=O)ccc2s1`, 17%; to `O=C1NC(=S)N/C1=C/c1ccc2cc(-c3ccc4c(c3)COC4=O)ccc2n1`, 35%.
Same read-out and setting: in the case of `O=C1NC(=S)N/C1=C/c1nc(-c2ccc3c(c2)COC3=O)cs1` it was 13%; in that of `O=C1NC(=S)N/C1=C/c1cc(-c2ccc3c(c2)COC3=O)no1`, 23%.
